Measured values of several laboratories.
Each line is one published result; the experiments were not run side by side.
Read-out: cell growth or viability

SMILES | cell line | test | setting | IC50 [µM]
CC(C)n1c(/C=C/C(O)CC(O)CC(=O)O)c(-c2ccc(F)cc2)c2ccccc21 (centres unmarked) | L1210 | MTS | 96 h | 2.3
NC(=O)c1ccc2c(c1)C(=O)CCc1ccccc1C(=O)N2 | L6 |  |  | > 340
COc1cc(NS(C)(=O)=O)ccc1Nc1c2ccccc2nc2ccccc12 | GISTT1 | resazurin | 72 h | 0.31
O=C1C(=Cc2ccccc2)CN(C(=O)c2ccc(C(=O)N3CC(=Cc4ccccc4)C(=O)C(=Cc4ccccc4)C3)cc2)CC1=Cc1ccccc1 | L1210 |  |  | > 500
C[C@@H]1O[C@@H](O[C@H]2C[C@@H](O)[C@]3(CO)[C@H]4[C@H](O)C[C@]5(C)[C@@H](C6=CC(=O)OC6)CC[C@]5(O)[C@@H]4CC[C@]3(O)C2)[C@H](O)[C@H](O)[C@H]1O | GISTT1 | resazurin | 72 h | 0.21
O=C1Nc2ccccc2C(=O)CCCc2ccccc21 | L6 |  |  | 130
CC(C)[C@H](N)c1nc2cc(-c3ccnnc3)sc2c(=O)[nH]1 | COLO 205 | MTT |  | 5.97
CCC(=O)Nc1cc(Nc2nc(Nc3cnn(C)c3)c3sccc3n2)c(OC)cc1N(C)CCN(C)C | NCI-H460 | MTT |  | > 50
Nc1nc(Cl)nc2c1ncn2[C@@H]1O[C@H](CO)[C@@H](O)[C@@H]1F | GISTT1 | resazurin | 72 h | > 1
COc1cccc(C(=O)c2cc3c(-c4ccccc4)c(OC)ccc3o2)c1 | L1210 |  | 48 h | 10
O=c1c(O)c(-c2ccc(O)c(O)c2)oc2cc(O)cc(O)c12 | SCaBER | ATP luminescence | 72 h | 24.2
C#C[C@]1(O)CC[C@H]2[C@@H]3CCC4=Cc5oncc5C[C@]4(C)[C@H]3CC[C@@]21C | GISTT1 | resazurin | 72 h | > 1
CCN1CCN(c2ccc(Nc3cc(N(C)C(=O)Nc4c(Cl)c(OC)cc(OC)c4Cl)ncn3)cc2)CC1 | MDA-MB-453 | ATP luminescence | 96 h | > 1
COc1cc(Nc2nccc(-c3cnn4nc(OC)ccc34)n2)cc(C(F)(F)F)c1 | NCI-H1838 | ATP luminescence |  | > 3
O=C1CCc2ncccc2C(=O)Nc2ccccc21 | L6 |  |  | 160
COc1cccc2c1C(=O)c1c(O)c3c(c(O)c1C2=O)C[C@@](O)(C(=O)CO)C[C@@H]3O[C@H]1C[C@H](N)[C@H](O)[C@H](C)O1 | GISTT1 | resazurin | 72 h | 0.31
CC(C)[C@H](N)c1nc2cc(-c3cn[nH]n3)sc2c(=O)[nH]1 | COLO 205 | MTT |  | 3.79
Nc1nc(F)nc2c1ncn2[C@@H]1O[C@H](COP(=O)(O)O)[C@@H](O)[C@@H]1O | GISTT1 |  | 72 h | 0.53
COc1cc(OC)cc(C(=O)c2cc3c(-c4ccccc4)c(OC)ccc3o2)c1 | L1210 |  | 48 h | > 50

SMILES | cell line | test | setting | IC50 [µM]
CO/N=C1\CCc2ccccc2C(=O)Nc2ccccc21 | L6 |  |  | 250
CC(=O)[C@]1(O)Cc2c(O)c3c(c(O)c2[C@@H](O[C@H]2C[C@H](N)[C@H](O)[C@H](C)O2)C1)C(=O)c1ccccc1C3=O | GISTT1 |  | 72 h | 0.09
O=C1Nc2ccccc2C(=O)CCc2cc(O)ccc21 | L6 |  |  | 84
C=C[C@H]1C[N@@]2CC[C@H]1C[C@@H]2[C@@H](O)c1ccnc2ccc(OC)cc12 | MDCK-II | MTT | 48 h | 267
C=CC(=O)Nc1cc(Nc2nc(N3CCOCC3)c3sccc3n2)c(OC)cc1N(C)CCN(C)C | NCI-H460 | MTT |  | > 50
O=c1[nH]cc(F)c(=O)[nH]1 | L1210 |  | 48 h | 0.49
O=C1Nc2ccc(C(F)(F)F)cc2C(=O)CCc2ccccc21 | L6 |  |  | 9
CC[C@@H](C)[C@H](N)C(=O)N1Cc2ccccc2C1 | RS4-11 | ATP luminescence | 24 h | 71.1
COc1cc([C@@H]2c3cc4c(cc3[C@@H](O[C@@H]3O[C@@H]5CO[C@@H](c6cccs6)O[C@H]5[C@H](O)[C@H]3O)[C@H]3COC(=O)[C@H]23)OCO4)cc(OC)c1O | GISTT1 | resazurin | 72 h | > 1
CCOC(=O)c1ccc2c(c1)C(=O)CCc1ccccc1C(=O)N2 | L6 |  |  | 15
COc1ccc(C(=O)c2cc3c(-c4ccccc4)c(OC)ccc3o2)cc1 | L1210 |  | 48 h | 2.8
CC(C)=CCC/C(C)=C/COc1ccc2ccc(=O)oc2c1 | COLO 205 | MTT | 24 h | 55.1
COc1ccc2oc(C(=O)c3ccccc3)cc2c1-c1ccccc1 | L1210 |  | 48 h | > 50
COc1cc2ccc(=O)oc2cc1OC | COLO 205 | MTT | 72 h | > 100
COc1cc(N(C)CCN(C)C)c(NC(=O)/C=C/C(C)C)cc1Nc1nc(N2CCc3sccc3C2)c2sccc2n1 | NCI-H460 | MTT |  | > 50
COc1ccc(C(=O)c2cc3c(-c4ccccc4)c(O)ccc3o2)cc1 | L1210 |  | 48 h | 1.3
O=C1Nc2ccccc2C(=O)CCc2ccc(F)cc21 | L6 |  |  | 110
COc1cc(-c2oc3cc(O)cc(O)c3c(=O)c2O)ccc1O | SCaBER | ATP luminescence | 72 h | 43.2
COc1ccc(/C=C\c2cc(OC)c(OC)c(OC)c2)cc1O | L1210 |  | 48 h | 0.0032
